Results published in ChEMBL document CHEMBL2413020 (Bioorg Med Chem, 2013).
The source made the active and inactive calls. The rule behind the calls is not given here.

Key:
[1] = molecular target: T1, Prostaglandin G/H synthase 1 (Ovis aries, UniProt P05979); test: Inhibition of ovine COX1 using arachidonic acid as substrate assessed as production of PGF2alpha preincubated for 10 mins followed by substrate addition measured after 2 mins by EIA in presence of stannous chloride
T1 sequence (P05979 whole entry): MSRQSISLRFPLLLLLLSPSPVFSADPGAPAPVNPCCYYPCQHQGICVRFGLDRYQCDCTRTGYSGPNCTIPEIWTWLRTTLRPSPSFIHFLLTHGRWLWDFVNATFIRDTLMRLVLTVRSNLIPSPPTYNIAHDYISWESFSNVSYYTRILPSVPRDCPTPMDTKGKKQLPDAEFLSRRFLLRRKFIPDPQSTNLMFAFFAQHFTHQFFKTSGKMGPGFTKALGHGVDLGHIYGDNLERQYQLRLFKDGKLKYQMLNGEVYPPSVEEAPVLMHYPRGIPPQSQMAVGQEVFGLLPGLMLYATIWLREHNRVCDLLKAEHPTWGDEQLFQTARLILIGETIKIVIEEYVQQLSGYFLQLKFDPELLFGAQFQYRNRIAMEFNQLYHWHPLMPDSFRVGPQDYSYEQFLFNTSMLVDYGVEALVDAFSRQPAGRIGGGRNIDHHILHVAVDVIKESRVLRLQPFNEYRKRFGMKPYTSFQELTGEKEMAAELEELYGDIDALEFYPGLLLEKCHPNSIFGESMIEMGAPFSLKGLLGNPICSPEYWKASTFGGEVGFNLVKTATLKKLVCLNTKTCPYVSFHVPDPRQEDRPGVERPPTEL
In short: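 Kit-based EIA in 0.1 M Tris-HCl pH 8 with 2 mM phenol. Enzyme and compound preincubated 10 min at 37 °C; arachidonic acid started a 2 min reaction, stopped with 1 M HCl, then stannous chloride 5 min at room temperature. EIA plate incubated 18 h, Ellman's reagent, read at 410 nm.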

[2] = molecular target: T2, Prostaglandin G/H synthase 1 (Ovis aries) (UniProt P05979); test: Inhibition of ovine COX1 using arachidonic acid as substrate assessed as production of PGF2alpha at 30 uM preincubated for 10 mins followed by substrate addition measured after 2 mins by EIA in presence of stannous chloride relative to control
T2 sequence (whole entry): T1 sequence (P05979 whole entry)

[3] = system: Rattus norvegicus; test: Antiinflammatory activity in Wistar albino rat assessed as inhibition of carrageenan-induced paw edema at 50 mg/kg, po administered 30 mins prior to carrageenan challenge measured at 4 hrs by plethysmometric analysis relative to control; type: functional
In short: (§1)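 Groups of six male Wistar albino rats (200–250 g), fasted 12 h before and during the test. Agents given orally at 50 mg/kg; vehicle controls received tween 80 (95:5). After 30 min, 0.1 mL of 1% w/v carrageenan in saline injected subplantar into the left hind paw. Paw volume by plethysmometer at 0 h (within 30 s) and at 1, 2, 3 and 4 h. % edema inhibition from (Vt−V0) vs control; mean SEM, ANOVA.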

[4] = system: Rattus norvegicus; test: Antiinflammatory activity in Wistar albino rat assessed as inhibition of carrageenan-induced paw edema at 50 mg/kg, po administered 30 mins prior to carrageenan challenge measured at 3 hrs by plethysmometric analysis relative to control; type: functional; in short: as §1
[5] = system: Rattus norvegicus; test: Antiinflammatory activity in Wistar albino rat assessed as inhibition of carrageenan-induced paw edema at 50 mg/kg, po administered 30 mins prior to carrageenan challenge measured at 2 hrs by plethysmometric analysis relative to control; type: functional; in short: as §1
[6] = system: Rattus norvegicus; test: Antiinflammatory activity in Wistar albino rat assessed as inhibition of carrageenan-induced paw edema at 50 mg/kg, po administered 30 mins prior to carrageenan challenge measured at 1 hr by plethysmometric analysis relative to control; type: functional; in short: as §1
[7] = system: Rattus norvegicus; test: Antiinflammatory activity in Wistar albino rat assessed as inhibition of carrageenan-induced paw edema at 50 mg/kg, ip administered 30 mins prior to carrageenan challenge measured at 4 hrs by plethysmometric analysis relative to control; type: functional; settings: route intraperitoneal
In short: (§2)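 Male Wistar albino rats (200–250 g), food withdrawn 12 h before and during the test, in groups of six. Reference drug given ip; controls received tween 80 (95:5). At 30 min, 0.1 mL of 1% w/v carrageenan in saline injected subplantar into the left hind paw. Plethysmometer paw volume read within 30 s, then at 1–4 h. % inhibition vs control (Vt−V0); mean SEM, ANOVA.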

[8] = system: Rattus norvegicus; test: Antiinflammatory activity in Wistar albino rat assessed as inhibition of carrageenan-induced paw edema at 50 mg/kg, ip administered 30 mins prior to carrageenan challenge measured at 3 hrs by plethysmometric analysis relative to control; type: functional; settings: route intraperitoneal; in short: as §2
[9] = system: Rattus norvegicus; test: Antiinflammatory activity in Wistar albino rat assessed as inhibition of carrageenan-induced paw edema at 50 mg/kg, ip administered 30 mins prior to carrageenan challenge measured at 2 hrs by plethysmometric analysis relative to control; type: functional; settings: route intraperitoneal; in short: as §2
[10] = system: Rattus norvegicus; test: Antiinflammatory activity in Wistar albino rat assessed as inhibition of carrageenan-induced paw edema at 50 mg/kg, ip administered 30 mins prior to carrageenan challenge measured at 1 hr by plethysmometric analysis relative to control; type: functional; settings: route intraperitoneal; in short: as §2

Row | SMILES | IC50 [1] [µM] | inhibition [2] | inhibition in vivo at 50 mg/kg [3] [%] | inhibition in vivo at 50 mg/kg [4] [%] | inhibition in vivo at 50 mg/kg [5] [%] | inhibition in vivo at 50 mg/kg [6] [%] | inhibition in vivo at 50 mg/kg [7] [%] | inhibition in vivo at 50 mg/kg [8] [%] | inhibition in vivo at 50 mg/kg [9] [%] | inhibition in vivo at 50 mg/kg [10] [%]
1 | NC(=S)c1ccc(-n2nc(C(F)(F)F)cc2-c2cccs2)cc1 | – | 39.8% | 61.5 | 57.2 | 73.4 | 85.9 | – | – | – | –
2 | NC(=S)c1ccc(-n2nc(C(F)(F)F)cc2-c2ccc(Cl)cc2)cc1 | 1.11 | 86.9% | 61.5 | 63 | 77.4 | 89.9 | – | – | – | –
3 | N#Cc1ccc(-n2nc(C(F)(F)F)cc2-c2cccs2)cc1 | – | inactive | 55.9 | 57.8 | 71.4 | 81.8 | – | – | – | –
4 | COc1ccc2c(c1)c(CC(=O)O)c(C)n2C(=O)c1ccc(Cl)cc1 [INDOMETHACIN] | – | – | – | – | – | – | 90.2 | 85 | 90.3 | 96
5 | COc1ccc(-c2cc(C(F)(F)F)nn2-c2ccc(C#N)cc2)cc1 | – | – | 54.8 | 69.9 | 85.2 | 44.4 | – | – | – | –
6 | NC(=S)c1ccc(-n2nc(C(F)(F)F)cc2-c2ccc3ccccc3c2)cc1 | – | – | 46 | 53.2 | 72.9 | 92.9 | – | – | – | –
7 | N#Cc1ccc(-n2nc(C(F)(F)F)cc2-c2ccco2)cc1 | – | inactive | 61.6 | 67.6 | 79.1 | 79.8 | – | – | – | –
8 | COc1ccc(-c2cc(C(F)(F)F)nn2-c2ccc(C(N)=S)cc2)cc1 | – | – | 52.9 | 65.9 | 77.9 | 78.8 | – | – | – | –

Continued, in another order:

Row | IC50 [1] [µM] | inhibition [2] | SMILES | inhibition in vivo at 50 mg/kg [3] [%] | inhibition in vivo at 50 mg/kg [4] [%] | inhibition in vivo at 50 mg/kg [5] [%] | inhibition in vivo at 50 mg/kg [6] [%] | inhibition in vivo at 50 mg/kg [7] [%] | inhibition in vivo at 50 mg/kg [8] [%] | inhibition in vivo at 50 mg/kg [9] [%] | inhibition in vivo at 50 mg/kg [10] [%]
9 | 1.11 | 97% | N#Cc1ccc(-n2nc(C(F)(F)F)cc2-c2ccccc2)cc1 | 91 | 84.4 | 81.1 | 91.9 | – | – | – | –
10 | > 30 | 20.1% | NC(=S)c1ccc(-n2nc(C(F)(F)F)cc2-c2ccco2)cc1 | 59.8 | 58.4 | 77.4 | 82.8 | – | – | – | –
11 | > 30 | inactive | NC(=S)c1ccc(-n2nc(C(F)(F)F)cc2-c2ccc(F)cc2)cc1 | 82.8 | 71.7 | 85.4 | 74.8 | – | – | – | –
12 | 2.35 | 86.1% | NC(=S)c1ccc(-n2nc(C(F)(F)F)cc2-c2ccc(Br)cc2)cc1 | 60.3 | 72.8 | 84.9 | 54.5 | – | – | – | –
13 | – | inactive | N#Cc1ccc(-n2nc(C(F)(F)F)cc2-c2ccc(F)cc2)cc1 | 90.4 | 84.4 | 81.1 | 79.8 | – | – | – | –
14 | > 30 | 44.3% | Cc1ccc(-c2cc(C(F)(F)F)nn2-c2ccc(C(N)=S)cc2)cc1 | 51.7 | 60.1 | 79.4 | 73.7 | – | – | – | –
15 | > 30 | 13.4% | N#Cc1ccc(-n2nc(C(F)(F)F)cc2-c2ccc(Br)cc2)cc1 | 86.4 | 83.8 | 88.8 | 78.8 | – | – | – | –
16 | – | 20.7% | N#Cc1ccc(-n2nc(C(F)(F)F)cc2-c2ccc3ccccc3c2)cc1 | 48 | 59.5 | 67.8 | 84.8 | – | – | – | –
17 | 1.42 | 97.9% | NC(=S)c1ccc(-n2nc(C(F)(F)F)cc2-c2ccccc2)cc1 | 50 | 49.7 | 74.9 | 82.8 | – | – | – | –
18 | – | inactive | Cc1ccc(-c2cc(C(F)(F)F)nn2-c2ccc(C#N)cc2)cc1 | 80.2 | 82.7 | 87.2 | 65.7 | – | – | – | –
19 | – | inactive | N#Cc1ccc(-n2nc(C(F)(F)F)cc2-c2ccc(Cl)cc2)cc1 | 65 | 67.6 | 76.5 | 26.3 | – | – | – | –
